These results are taken from article PMC2592099 (Peptides, 2008).

Where two headings read alike, the source gives them in different places.

The test system of one assay is U-87 MG cells. Briefly: Peptide and peptide-platinate activity, modified MTT assay. It is filed as cell-based. As to conditions: 24 hours, nonlinear curve fitting, n=3. The essentials: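 They were plated at 50,000 cells/mL one day before, then exposed to a concentration series of test compound for 24 h. Viability relative to untreated control was read by modified MTT (Aqueous One). IC50 came from nonlinear curve fit. n≥3.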

In assay [1] the target is T1, MMP-2 (Homo sapiens, UniProt P08253).
T1 sequence (P08253 110-660): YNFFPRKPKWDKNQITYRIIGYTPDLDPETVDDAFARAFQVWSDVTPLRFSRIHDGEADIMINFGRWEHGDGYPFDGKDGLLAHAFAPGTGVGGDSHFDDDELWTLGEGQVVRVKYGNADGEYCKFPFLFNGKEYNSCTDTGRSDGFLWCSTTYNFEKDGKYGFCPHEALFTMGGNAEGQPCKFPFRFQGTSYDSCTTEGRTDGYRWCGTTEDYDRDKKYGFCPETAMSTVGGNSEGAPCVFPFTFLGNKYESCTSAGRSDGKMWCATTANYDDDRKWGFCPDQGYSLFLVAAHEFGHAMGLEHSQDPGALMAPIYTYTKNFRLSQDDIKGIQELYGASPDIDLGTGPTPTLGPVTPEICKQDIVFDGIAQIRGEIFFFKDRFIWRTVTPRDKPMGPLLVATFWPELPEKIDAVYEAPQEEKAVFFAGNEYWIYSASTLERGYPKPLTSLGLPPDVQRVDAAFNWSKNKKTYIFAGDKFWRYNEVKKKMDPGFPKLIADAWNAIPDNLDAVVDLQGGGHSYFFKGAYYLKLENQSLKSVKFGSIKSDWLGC
As to conditions: cited from earlier work.

In assay [2] the target is T1, MMP-2. Briefly: Peptide cleavage kinetics with activated MMP-2. It is filed as biochemical. The note with it: for Km / kcat: activated MMP-2 10 nM, Tris-HCl protease buffer pH 7.4, HPLC, n=3. The essentials: (§1)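 Reactions were stopped at set times with EDTA. Products were resolved by C18 reversed-phase HPLC (30–70% acetonitrile/0.1% TFA gradient, 15 min, 1 mL/min) with fluorescence and photodiode-array detection. Fragments were assigned against synthetic fragment retention times and confirmed by MALDI-MS. n≥3.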

The target of another assay is MMP-9 (Homo sapiens, UniProt P14780). Briefly: Peptide cleavage kinetics with activated MMP-9. It is filed as biochemical. As to conditions: for Km / kcat: activated MMP-9 10 nM, Tris-HCl protease buffer pH 7.4, HPLC, n=3. Summed up:
as §1

Chain of MMP-9 (P14780 107-707 limits assumed): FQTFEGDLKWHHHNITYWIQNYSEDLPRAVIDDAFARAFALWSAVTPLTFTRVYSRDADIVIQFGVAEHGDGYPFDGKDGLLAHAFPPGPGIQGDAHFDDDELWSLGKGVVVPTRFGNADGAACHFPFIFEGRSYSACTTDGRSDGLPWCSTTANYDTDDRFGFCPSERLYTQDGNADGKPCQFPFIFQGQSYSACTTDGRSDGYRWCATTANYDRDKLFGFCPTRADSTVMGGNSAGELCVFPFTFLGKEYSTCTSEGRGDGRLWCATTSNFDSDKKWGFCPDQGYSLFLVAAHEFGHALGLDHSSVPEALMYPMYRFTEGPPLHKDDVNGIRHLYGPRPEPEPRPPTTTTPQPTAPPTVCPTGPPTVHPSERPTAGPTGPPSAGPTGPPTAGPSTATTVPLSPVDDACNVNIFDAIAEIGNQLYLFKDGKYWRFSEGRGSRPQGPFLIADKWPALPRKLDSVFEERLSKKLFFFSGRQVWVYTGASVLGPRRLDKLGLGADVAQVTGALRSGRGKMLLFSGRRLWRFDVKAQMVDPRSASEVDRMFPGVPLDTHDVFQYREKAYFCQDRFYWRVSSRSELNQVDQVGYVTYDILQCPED

In the assay with U-87 MG cells, `N.N.[Cl][Pt][Cl]` [cisplatin] yielded a half-inhibitory concentration (IC50) of 46.9 ± 15 µM.

In the assay with U-87 MG cells, `[Cl][Pt-2]([Cl])([Cl])[Cl].[K+].[K+]` [K2PtCl4, potassium tetrachloroplatinate] gave a 50% inhibitory concentration (IC50) of 70.7 ± 15 µM.

Consider GPAGLLG, for which the cleavage site result on MMP-2 [1] is “cleaved between glycine and leucine”.

Turning to K*PAGLLGC-CONH2, the figures for the Km on MMP-2 [2] and at MMP-9 were 1000 ± 500 µM and 400 ± 100 µM, respectively. The values for the kcat on MMP-2 [2] and on MMP-9 were 10.7 ± 4.8 s⁻¹ and 9.6 ± 2.1 s⁻¹, respectively. The cleavage site result on MMP-2 [2] (cleaved with MMP-2 for 2 hours, HPLC comparison with synthesized fragment K*PAG) was “cleaved between glycine and leucine”; at MMP-9 (cleaved with MMP-9 for 2 hours, HPLC comparison with synthesized fragment K*PAG), “cleaved between glycine and leucine”.

On to K*AGLLC-CONH2, for which, on MMP-2 [2], the Km came out at 1400 ± 400 µM and the kcat stood at 0.24 ± 0.08 s⁻¹. Besides, at MMP-9, the Km came to 160 ± 100 µM and the kcat worked out at 0.04 ± 0.01 s⁻¹.
